Experiments:
[1] = target: Serine/threonine-protein kinase PAK 4 (Homo sapiens) (UniProt O96013); experiment: Inhibition of recombinant GST-tagged human PAK4 (295 to 591 residues) expressed in baculovirus expression system at 1 uM measured by select screen assay relative to control
Outline: (§1)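 Single-concentration profiling at 1.0 µM in a 28-kinase SelectScreen panel; percent inhibition reported.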

[2] = target: T1, NT-3 growth factor receptor (Homo sapiens, UniProt Q16288); experiment: Inhibition of recombinant His-tagged human TRKC expressed in baculovirus expression system at 1 uM measured by select screen assay relative to control; outline: as §1
[3] = target: Tyrosine-protein kinase BTK (Homo sapiens) (UniProt Q06187); experiment: Inhibition of recombinant His-tagged full length human BTK expressed in baculovirus expression system at 1 uM measured by select screen assay relative to control; outline: as §1
Tyrosine-protein kinase BTK (Homo sapiens), sequence (Q06187 whole entry): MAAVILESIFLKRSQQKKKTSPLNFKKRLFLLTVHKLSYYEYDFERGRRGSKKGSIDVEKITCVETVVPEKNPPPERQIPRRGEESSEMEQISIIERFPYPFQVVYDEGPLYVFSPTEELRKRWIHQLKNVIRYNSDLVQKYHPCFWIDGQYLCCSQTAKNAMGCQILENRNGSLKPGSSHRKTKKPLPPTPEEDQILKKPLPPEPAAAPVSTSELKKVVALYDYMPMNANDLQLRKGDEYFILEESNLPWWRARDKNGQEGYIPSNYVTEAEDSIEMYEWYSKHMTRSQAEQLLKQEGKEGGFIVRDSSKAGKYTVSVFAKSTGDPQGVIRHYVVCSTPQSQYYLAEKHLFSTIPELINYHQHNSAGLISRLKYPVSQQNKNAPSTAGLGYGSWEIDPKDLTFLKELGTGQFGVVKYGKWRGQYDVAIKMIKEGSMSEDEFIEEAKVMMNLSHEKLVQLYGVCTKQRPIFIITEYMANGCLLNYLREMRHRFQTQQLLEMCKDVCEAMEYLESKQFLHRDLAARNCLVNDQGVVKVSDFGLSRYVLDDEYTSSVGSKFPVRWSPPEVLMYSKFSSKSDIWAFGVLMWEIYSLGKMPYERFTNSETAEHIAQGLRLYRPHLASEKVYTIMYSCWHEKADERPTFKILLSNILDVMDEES

KM12 [4] = experiment: Cell cycle arrest in human KM12 cells assessed as accumulation of cells at less G1 phase at 125 nM measured after 48 hrs by AnnexinV-FITC/PI staining based flowcytometry method relative to control; type: functional
KM12 [5] = experiment: Induction of apoptosis in human KM12 cells assessed as early apoptotic cells at 125 nM measured after 48 hrs by AnnexinV-FITC/PI staining based flowcytometry assay relative to control; type: functional
Outline: (§2)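 They were detached with trypsin, washed twice in PBS, and 10^5 cells were suspended in Annexin V binding buffer. Cells were stained with FITC-Annexin V and PI for 10 min at room temperature in the dark, diluted with PBS and analysed by flow cytometry.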

KM12 [6] = experiment: Cell cycle arrest in human KM12 cells assessed as accumulation of cells at G2 phase at 500 nM measured after 48 hrs by AnnexinV-FITC/PI staining based flowcytometry method relative to control; type: functional
KM12 [7] = experiment: Cell cycle arrest in human KM12 cells assessed as accumulation of cells at G2 phase at 125 nM measured after 48 hrs by AnnexinV-FITC/PI staining based flowcytometry method relative to control; type: functional
KM12 [8] = experiment: Cell cycle arrest in human KM12 cells assessed as accumulation of cells at greater G1 phase at 125 nM measured after 48 hrs by AnnexinV-FITC/PI staining based flowcytometry method relative to control; type: functional
[9] = Stability in human plasma assessed as compound remaining incubated for 0 mins by LC-MS/MS analysis; type: ADME, cell-free; conditions: read-out: Stability
Outline: (§3)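 Pooled frozen human plasma thawed at 37 °C, centrifuged to remove clots, pH adjusted to 7.4 if required. Spiked to 2 µM final (from 100 µM dosing solution), in duplicate, incubated at 37 °C in a water bath. Sampled at 0, 10, 30, 60 and 120 min, quenched with acetonitrile stop solution containing internal standards, centrifuged, and supernatant analysed by LC-MS/MS for percent remaining.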

[10] = target: Aurora kinase A (Homo sapiens) (UniProt O14965); experiment: Inhibition of recombinant His-tagged full length human Aurora A expressed in baculovirus expression system at 1 uM measured by select screen assay relative to control; outline: as §1
Aurora kinase A (Homo sapiens), sequence (O14965 whole entry): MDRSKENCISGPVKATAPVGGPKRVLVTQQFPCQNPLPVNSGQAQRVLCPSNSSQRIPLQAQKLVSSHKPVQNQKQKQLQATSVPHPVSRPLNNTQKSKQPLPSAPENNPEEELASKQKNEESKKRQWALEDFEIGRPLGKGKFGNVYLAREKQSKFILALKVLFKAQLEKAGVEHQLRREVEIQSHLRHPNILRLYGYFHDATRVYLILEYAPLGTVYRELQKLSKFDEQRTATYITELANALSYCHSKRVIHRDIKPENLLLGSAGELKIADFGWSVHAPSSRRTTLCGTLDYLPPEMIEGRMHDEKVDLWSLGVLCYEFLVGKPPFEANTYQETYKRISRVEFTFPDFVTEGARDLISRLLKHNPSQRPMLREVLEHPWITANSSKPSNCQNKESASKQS

KM12 [11] = experiment: Induction of apoptosis in human KM12 cells assessed as early apoptotic cells at 500 nM measured after 48 hrs by AnnexinV-FITC/PI staining based flowcytometry assay relative to control; type: functional; outline: as §2
KM12 [12] = experiment: Induction of apoptosis in human KM12 cells assessed as viable cells at 125 nM measured after 48 hrs by AnnexinV-FITC/PI staining based flowcytometry assay relative to control; type: functional; conditions: read-out: Activity
Outline: (§4)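 10^5 cells in Annexin V binding buffer stained with FITC-Annexin V and PI for 10 min at room temperature in the dark, diluted with PBS and analysed by flow cytometry (FITC 494/518 nm, PI 535/617 nm).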

KM12 [13] = experiment: Cell cycle arrest in human KM12 cells assessed as accumulation of cells at S phase at 500 nM measured after 48 hrs by AnnexinV-FITC/PI staining based flowcytometry method relative to control; type: functional
KM12 [14] = experiment: Cell cycle arrest in human KM12 cells assessed as accumulation of cells at less G1 phase at 62.5 nM measured after 48 hrs by AnnexinV-FITC/PI staining based flowcytometry method relative to control; type: functional
[15] = Stability in human plasma assessed as compound remaining incubated for 120 mins by LC-MS/MS analysis; type: ADME, cell-free; conditions: read-out: Stability; outline: as §3
[16] = target: Serine/threonine-protein kinase TBK1 (Homo sapiens) (UniProt Q9UHD2); experiment: Inhibition of recombinant GST-tagged full length human TBK1 expressed in baculovirus expression system at 1 uM measured by select screen assay relative to control; outline: as §1
Serine/threonine-protein kinase TBK1 (Homo sapiens), sequence (Q9UHD2 whole entry): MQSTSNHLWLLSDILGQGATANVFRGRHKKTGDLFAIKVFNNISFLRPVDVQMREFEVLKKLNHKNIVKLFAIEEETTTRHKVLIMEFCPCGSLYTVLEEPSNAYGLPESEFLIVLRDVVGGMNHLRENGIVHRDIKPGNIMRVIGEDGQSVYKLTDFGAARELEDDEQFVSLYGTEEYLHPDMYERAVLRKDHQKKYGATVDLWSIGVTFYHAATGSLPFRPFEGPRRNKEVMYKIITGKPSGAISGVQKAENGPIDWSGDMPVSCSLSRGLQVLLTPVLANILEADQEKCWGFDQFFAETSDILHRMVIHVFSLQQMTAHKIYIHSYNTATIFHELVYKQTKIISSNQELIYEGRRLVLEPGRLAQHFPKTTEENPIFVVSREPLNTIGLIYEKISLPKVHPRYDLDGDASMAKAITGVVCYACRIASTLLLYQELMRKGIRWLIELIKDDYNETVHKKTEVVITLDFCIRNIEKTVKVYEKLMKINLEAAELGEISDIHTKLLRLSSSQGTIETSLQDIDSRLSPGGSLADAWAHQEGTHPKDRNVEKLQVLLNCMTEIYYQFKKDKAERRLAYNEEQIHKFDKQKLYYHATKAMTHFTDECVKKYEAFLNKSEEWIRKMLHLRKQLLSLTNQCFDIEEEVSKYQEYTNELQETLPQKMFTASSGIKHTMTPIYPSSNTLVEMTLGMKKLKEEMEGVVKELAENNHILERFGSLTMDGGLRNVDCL

KM12 [17] = experiment: Cell cycle arrest in human KM12 cells assessed as accumulation of cells at greater G1 phase at 250 nM measured after 48 hrs by AnnexinV-FITC/PI staining based flowcytometry method relative to control; type: functional
[18] = target: T1, NT-3 growth factor receptor; experiment: Inhibition of N-terminal GST-tagged human TRKC (456 to 825 residues) expressed in Sf21 using TK as substrate in presence of ATP measured after 40 mins by HTRF assay
Target sequence in this assay (Q16288 whole entry): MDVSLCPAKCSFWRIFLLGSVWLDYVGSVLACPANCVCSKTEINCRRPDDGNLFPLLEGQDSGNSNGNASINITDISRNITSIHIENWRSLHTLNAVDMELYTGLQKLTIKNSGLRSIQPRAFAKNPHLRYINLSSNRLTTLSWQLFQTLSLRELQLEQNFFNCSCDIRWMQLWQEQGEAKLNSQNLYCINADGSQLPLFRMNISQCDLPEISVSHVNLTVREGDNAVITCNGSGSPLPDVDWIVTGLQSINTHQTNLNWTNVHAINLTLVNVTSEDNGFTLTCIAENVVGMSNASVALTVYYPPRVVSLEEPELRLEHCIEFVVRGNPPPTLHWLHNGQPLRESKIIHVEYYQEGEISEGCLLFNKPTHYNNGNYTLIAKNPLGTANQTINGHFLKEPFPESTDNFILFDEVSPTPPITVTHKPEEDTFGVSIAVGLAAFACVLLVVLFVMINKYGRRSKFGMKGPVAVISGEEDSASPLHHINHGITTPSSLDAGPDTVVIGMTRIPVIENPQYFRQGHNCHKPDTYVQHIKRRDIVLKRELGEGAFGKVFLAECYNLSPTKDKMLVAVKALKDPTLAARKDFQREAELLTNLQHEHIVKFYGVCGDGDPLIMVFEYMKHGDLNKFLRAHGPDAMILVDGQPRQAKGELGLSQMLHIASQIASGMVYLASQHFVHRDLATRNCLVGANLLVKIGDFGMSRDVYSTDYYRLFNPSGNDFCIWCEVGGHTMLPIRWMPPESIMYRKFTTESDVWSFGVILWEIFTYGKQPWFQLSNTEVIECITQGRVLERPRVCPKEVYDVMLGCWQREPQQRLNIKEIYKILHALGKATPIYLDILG

[19] = Clearance in human microsomes assessed as half life at 100 uM measured after 60 mins by LC-MS/MS analysis; type: ADME, Liver, Microsome
Outline: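 Pooled human liver microsomes were diluted to 0.59 mg/mL (working solution) in 100 mM potassium phosphate buffer and pre-warmed at 37 °C. Compound was added from a 100 µM working solution, with NADPH cofactor prepared in 10 mM MgCl2. Incubation ran at 37 °C for 60 min. Aliquots were quenched at 5, 15, 30, 45 and 60 min. A control without NADPH was run in buffer. Samples were analysed by LC-MS/MS.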

KM12 [20] = experiment: Induction of apoptosis in human KM12 cells assessed as viable cells at 1000 nM measured after 48 hrs by AnnexinV-FITC/PI staining based flowcytometry assay relative to control; type: functional; conditions: read-out: Activity; outline: as §4
CYP2C19 = CYP2C19 (Homo sapiens, UniProt P33261); experiment: Inhibition of CYP2C19 in human liver microsomes at 10 uM preincubated for 10 mins followed by addition of NADPH and measured after 15 mins by LC-MS/MS analysis; type: ADME; conditions: time 25 min
CYP2C19, sequence (P33261 whole entry): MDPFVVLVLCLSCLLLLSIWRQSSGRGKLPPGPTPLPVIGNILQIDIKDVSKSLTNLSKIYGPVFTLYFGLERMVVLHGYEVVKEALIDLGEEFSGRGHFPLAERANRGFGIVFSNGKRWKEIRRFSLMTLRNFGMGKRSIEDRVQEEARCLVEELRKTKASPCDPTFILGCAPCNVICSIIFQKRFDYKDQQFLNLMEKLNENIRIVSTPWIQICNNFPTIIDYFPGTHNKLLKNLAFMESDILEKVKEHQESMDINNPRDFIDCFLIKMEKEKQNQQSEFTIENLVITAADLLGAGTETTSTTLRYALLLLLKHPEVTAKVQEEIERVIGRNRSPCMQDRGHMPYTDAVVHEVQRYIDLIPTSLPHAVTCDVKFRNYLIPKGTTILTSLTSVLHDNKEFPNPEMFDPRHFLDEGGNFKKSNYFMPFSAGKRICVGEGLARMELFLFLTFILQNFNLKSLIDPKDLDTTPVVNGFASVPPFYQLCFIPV
Outline: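 Pooled human liver microsomes (0.253 mg/mL) with test compound at 10 µM and probe substrates: phenacetin (CYP1A2), diclofenac (CYP2C9), S-mephenytoin (CYP2C19), dextromethorphan (CYP2D6), midazolam (CYP3A4). 10 min preincubation at 37 °C, NADPH-regenerating system added, 15 min at 37 °C. Stopped with cold acetonitrile containing tolbutamide/labetalol internal standards, centrifuged, supernatant read by LC-MS/MS; % inhibition.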

[21] = Tmax in Sprague dawley rat at 3 mg/kg, po; type: ADME, organism-based; conditions: in vivo
Outline: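 Male/female status not given; SD rats (n = 3 per group) dosed orally at 3 mg/kg as a single dose. Blood taken into heparin tubes at set time points and centrifuged at 4 °C. Plasma levels quantified by LC-MS/MS; noncompartmental parameters fitted.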

[22] = target: RAC-alpha serine/threonine-protein kinase (Homo sapiens) (UniProt P31749); experiment: Inhibition of recombinant His-tagged human full length AKT1 expressed in baculovirus expression system at 1 uM measured by select screen assay relative to control; outline: as §1
RAC-alpha serine/threonine-protein kinase (Homo sapiens), sequence (P31749 whole entry): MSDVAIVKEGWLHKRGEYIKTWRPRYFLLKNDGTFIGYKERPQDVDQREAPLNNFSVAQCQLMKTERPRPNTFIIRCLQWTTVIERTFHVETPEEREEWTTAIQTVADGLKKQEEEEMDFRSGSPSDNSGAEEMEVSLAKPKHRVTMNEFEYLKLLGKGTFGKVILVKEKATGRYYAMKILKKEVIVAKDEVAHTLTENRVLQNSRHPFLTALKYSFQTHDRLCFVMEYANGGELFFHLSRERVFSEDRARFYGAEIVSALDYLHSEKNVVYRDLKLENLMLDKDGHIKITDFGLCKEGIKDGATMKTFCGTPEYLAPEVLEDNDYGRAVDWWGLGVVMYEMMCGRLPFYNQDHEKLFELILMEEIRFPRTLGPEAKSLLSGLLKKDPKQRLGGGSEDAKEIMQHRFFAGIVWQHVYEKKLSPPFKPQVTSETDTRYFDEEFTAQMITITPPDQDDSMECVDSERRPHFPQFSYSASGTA

[23] = target: Serine/threonine-protein kinase PAK 1 (Homo sapiens) (UniProt Q13153); experiment: Inhibition of recombinant GST-tagged human full length PAK1 expressed in baculovirus expression system at 1 uM measured by select screen assay relative to control; outline: as §1
Serine/threonine-protein kinase PAK 1 (Homo sapiens), sequence (Q13153 whole entry): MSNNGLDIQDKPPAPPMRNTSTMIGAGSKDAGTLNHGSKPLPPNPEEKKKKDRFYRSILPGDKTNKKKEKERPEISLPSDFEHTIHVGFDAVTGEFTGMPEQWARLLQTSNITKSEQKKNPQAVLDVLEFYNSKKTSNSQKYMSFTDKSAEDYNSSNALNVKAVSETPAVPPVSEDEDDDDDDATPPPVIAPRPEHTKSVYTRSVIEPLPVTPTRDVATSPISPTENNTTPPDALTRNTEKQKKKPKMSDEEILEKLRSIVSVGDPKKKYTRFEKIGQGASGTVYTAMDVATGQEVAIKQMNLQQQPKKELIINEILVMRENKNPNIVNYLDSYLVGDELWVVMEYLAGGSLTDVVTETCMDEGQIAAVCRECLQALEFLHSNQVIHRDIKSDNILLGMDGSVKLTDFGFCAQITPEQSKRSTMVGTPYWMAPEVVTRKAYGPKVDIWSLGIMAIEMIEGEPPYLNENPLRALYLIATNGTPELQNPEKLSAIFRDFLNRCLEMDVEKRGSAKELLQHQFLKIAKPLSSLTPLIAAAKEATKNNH

Serine/threonine-protein kinase PAK 4 (Homo sapiens), sequence (O96013 whole entry, looked up, the tested form may be a part): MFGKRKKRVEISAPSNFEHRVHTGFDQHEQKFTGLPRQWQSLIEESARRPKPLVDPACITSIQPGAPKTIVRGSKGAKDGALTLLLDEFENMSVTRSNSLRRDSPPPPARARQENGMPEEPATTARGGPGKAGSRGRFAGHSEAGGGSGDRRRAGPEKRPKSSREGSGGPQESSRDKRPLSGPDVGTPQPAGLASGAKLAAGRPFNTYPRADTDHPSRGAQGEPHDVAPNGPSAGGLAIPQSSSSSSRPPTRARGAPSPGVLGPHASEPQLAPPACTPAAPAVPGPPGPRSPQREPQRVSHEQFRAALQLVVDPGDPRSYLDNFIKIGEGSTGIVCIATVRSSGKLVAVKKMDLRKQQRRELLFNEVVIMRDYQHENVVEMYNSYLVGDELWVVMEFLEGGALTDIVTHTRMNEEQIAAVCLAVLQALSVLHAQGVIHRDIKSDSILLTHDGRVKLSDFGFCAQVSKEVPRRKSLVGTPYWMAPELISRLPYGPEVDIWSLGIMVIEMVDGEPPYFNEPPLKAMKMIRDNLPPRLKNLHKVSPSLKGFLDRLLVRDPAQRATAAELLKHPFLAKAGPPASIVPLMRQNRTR

inhibition [1]: 4% | inhibition [2]: 99% | inhibition [3]: 35% | remaining at 0 h [9]: 100% | inhibition [10]: 11% | remaining at 2 h [15]: 101% | inhibition [16]: 7% | IC50 [18]: 11 nM | microsomal CLint at 100 µM [19]: 46.8 µL/min/mg | inhibition at 0.25 h, 10 µM (CYP2C19): 11.5% | Tmax [21]: 1.67 h | inhibition [22]: 2% | inhibition [23]: 3%
SMILES: CN1CCN(c2ccc(C(=O)Nc3n[nH]c4c3CN(Cc3cc(F)cc(F)c3)C4(C)C)cc2)CC1
Activity (KM12 [4]): 7.36% | Activity (KM12 [5]): 18.15% | Activity (KM12 [6]): 8.75% | Activity (KM12 [7]): 11.5% | Activity (KM12 [8]): 2.45% | Activity (KM12 [11]): 35.84% | viability at 0.125 µM (KM12 [12]): 63.5% | Activity (KM12 [13]): 6.56% | Activity (KM12 [14]): 3.63% | Activity (KM12 [17]): 1.26% | viability at 1 µM (KM12 [20]): 23.7%

— ChEMBL document CHEMBL4840303, “Design, synthesis, biological evaluation and pharmacophore model analysis of novel tetrahydropyrrolo[3,4-c]pyrazol derivatives as potential TRKs inhibitors” (Eur J Med Chem, 2021)
